High-throughput results (PubChem)
Only some compounds are listed: those with a hit (about 2.5% of all), similar ones and a draw of the others.
E-selectin induc: E-selectin induction in HUVECs, primary screen, imaging, HUVEC, immunofluorescence imaging, single point | activation, % at 7.58 µM | P16581 | actives 0.37% (n = 260,000) | normalized: neutral wells 0, TNF-alpha wells 100;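 active means mean E-selectin-positive cell signal at least 10% of the positive control, reached in at least 60% of replicates, without over 20% cell loss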
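material = human umbilical vein endothelial cells (HUVEC), E-selectin induction | quantity = 3,000 cells/well | medium = EGM-2 growth medium on 0.1% gelatin-coated wells | technique = immunofluorescence imaging | read-out basis = % PE-positive cells | control set = TNF-alpha positive control, DMSO neutral control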
ERAP1 inh: human ERAP1 aminopeptidase inhibitors, primary screen, biochemical, single point, plate reader. inhibition, % at 10.7 µM. recombinant ERAP1, Leu-AMC fluorescence, 60 min. Endoplasmic reticulum aminopeptidase 1 (Homo sapiens), Q9NZ08. actives 0.15% (n = 340,000);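 active means mean replicate inhibition of at least 30%, or all replicates individually reaching that 30% level; inactive means mean below 30% and not every replicate reaching it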;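 further: 0% = neutral control wells and 100% = L-leucinethiol positive control wells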
PglD inh: C. jejuni PglD acetyltransferase inhibitors, primary screen, biochemical, DTNB colorimetric, single point. AID 602405, 2012. UDP-N-acetylbacillosamine N-acetyltransferase PglD (Campylobacter jejuni). purified PglD enzyme, DTNB colorimetric CoA detection. actives 0.098% (n = 360,000). inhibition, % at 12.5 µM; in the data active means inhibition above about 16%, passing the limit was not always enough
DENV2 CPE: inhibitors of DENV2 cytopathic effect, primary screen, cell-based, plate reader, single concentration; DENV2-infected cells, cytopathic effect rescue; AID 651640, 2012; actives 1.7% (n = 350,000); CPE inhibition, % at 9.99 µM; in the data active means CPE inhibition above about 20%, passing the limit was not always enough; tested in BHK-21 cells;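 further: 0% = median of neutral control wells and 100% = median of positive control wells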
SIRT5 inh: SIRT5 desuccinylase inhibitors, primary screen, biochemical, fluorescence imaging, single point, set 5; NAD-dependent protein deacylase sirtuin-5, mitochondrial (Homo sapiens), Q9NXA8; Purified SirT5, succinyl-peptide AMC, trypsin-coupled fluorescence; inhibition, % at 15 µM; actives 1.1% (n = 330,000); in the data active means inhibition above about 15%
Starred values were filed as active, the others as inactive; . = no result shown; ! = not confirmed by another sample.

SMILES	E-selectin induc	ERAP1 inh	PglD inh	DENV2 CPE	SIRT5 inh
CC1=NCCN1CCNC(=O)Nc1ccc(F)cc1	.	.	4.6	-4.0	17.0*
C[C@@H]1CN([C@H](C)CO)C(=O)c2cccc(NC(=O)C3CCOCC3)c2O[C@H]1CN(C)Cc1ccc(Oc2ccccc2)cc1	-1.8	0.4	1.0	24.7*	4.1
COc1ccc(NC(=O)Nc2ccc3c(c2)C(=O)N([C@@H](C)CO)C[C@@H](C)[C@@H](CN(C)S(=O)(=O)c2ccc(F)cc2)OCCCC[C@@H](C)O3)cc1	.	0.5	-0.6	30.0*	8.0
COc1ccc(CNC(=O)C[C@@H]2C[C@@H]3c4cc(NC(=O)NC5CCCC5)ccc4O[C@@H]3[C@@H](CO)O2)cc1	3.3	1.7	3.1	-2.0	-1.9
COCCNC(=S)NCc1ccc2[nH]c3c(c2c1)CCCC3	-0.1	-1.8	3.5	32.9*	-1.4
Cc1cc(S(=O)(=O)N2CCN=C2c2ccccc2)c(C)cc1Cl	0.0	-1.4	.	3.4	20.9*
Cc1c(C(=O)N(C)C)sc(NC(=O)c2cc([N+](=O)[O-])cc([N+](=O)[O-])c2)c1C#N	.	6.2	5.2	.	2.3
COc1ccc(NC(=O)Nc2ccc3c(c2)C(=O)N([C@@H](C)CO)C[C@H](C)[C@H](CN(C)C)O3)cc1	-7.7	-5.0	-3.1	-5.1	-1.8
CCCCOc1ccc(S(=O)(=O)NNC(=O)c2cc3ccccc3o2)cc1	.	-0.6	-1.4	-5.4	30.6*
CC(C)(C)OC(=O)NC(CC(=O)OCc1ccccc1)C(=O)O (stereo not drawn)	.	1.0	-8.8	47.1*	-1.6
O=C(NCCCn1ccnc1)/C(=C\c1cccs1)NC(=O)c1ccccc1	.	.	-6.7	.	.
CCn1c(C)cc(/C=C2/SC(=S)N(CC(=O)O)C2=O)c1C	-5.8	.	.	.	15.4*
CCN1CCN(C(=O)CN(CC)S(=O)(=O)c2ccc3ccccc3c2)CC1	.	-0.4	4.2	-3.5	23.2*
O=C(CSc1nnc(-c2ccncc2)o1)Nc1ccccc1Cl	.	.	-2.7	.	.
C[C@H](CO)N1C[C@H](C)[C@@H](CN(C)Cc2ccc(O)cc2)OCc2cnnn2CCCC1=O	-0.3	4.2	5.5	41.9*!	0.3
C=CCSc1nsc(NC(=O)Nc2ccc(F)cc2)n1	0.5	0.0	4.3	-9.6	-1.3
COc1ccc(Cc2c(O)nc(SCC(=O)N3CCOCC3)[nH]c2=O)cc1	.	-1.3	4.6	-8.2	-2.6
CCC(=O)Nc1ccc2c(c1)C(=O)N(C)C[C@@H](OC)[C@H](C)CN(Cc1ccccc1)[C@@H](C)CO2	0.9	-0.8	-0.1	37.4*	-1.8
COC(=O)[C@H](Cc1ccccc1)NC(=O)Cn1cnc2c(OCc3ccccc3)ncnc21	0.8	-0.8	-0.7	-0.9	0.6
NC(=O)c1cc2cc(Cl)ccc2oc1=Nc1cccc(C(F)(F)F)c1	-1.7	-3.0	-5.7	66.1*	-0.9
CN1CCC(=O)N([C@H](CN=[N+]=[N-])c2ccccc2)CC1	0.7	-2.9	-0.8	8.3	.
CC1=C(C(=O)N(C)C)CC(CC(=O)NC2CCCCC2)C(=O)N1CCCN1CCCC1=O (stereo not drawn)	.	-2.1	-0.9	-6.3	-0.5
COCCNC(=O)CCCn1c(=O)c2cc(OC)c(OC)cc2n(CC(=O)c2cccc(OC)c2)c1=O	-0.3	.	.	2.8	19.1*
C[C@@H]1CN([C@@H](C)CO)C(=O)Cc2cc(NS(=O)(=O)c3ccc(Cl)cc3)ccc2O[C@H]1CN(C)Cc1ccc(Oc2ccccc2)cc1	-0.3	-0.6	-1.1	-0.2	23.9*
O=C(CN1CCOCC1)NCC[C@H]1CC[C@@H](NS(=O)(=O)c2ccc(Cl)cc2)[C@@H](CO)O1	0.7	-0.8	-1.4	7.2	32.3*
C[C@@H]1CN([C@H](C)CO)S(=O)(=O)c2ccc(C#Cc3cccc(F)c3)cc2O[C@@H]1CN(C)CC1CC1	-1.4	-0.7	0.4	-2.7	15.2*
O=C(C1CCOCC1)N1CC(=O)N2[C@H](C1)[C@H](c1ccc(-c3ccccc3F)cc1)[C@@H]2CO	-0.1	-0.8	.	20.5*	2.8
Cc1nc(NC(=O)c2ccc3c(c2)OCO3)ccc1Br	0.4	-2.3	.	-0.8	1.7
